ChEMBL document CHEMBL5058577, “EUbOPEN Chemogenomics Library 2 (Multiplex)” (2022)

Test system: Fibroblast
Assay: Multiplex assay against human fibroblast
Assay type: toxicity, cell-based
Procedure, shortened: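 Live cells carried four stains from seeding: Hoechst33342, BioTracker Green Microtubule Cytoskeleton Dye, MitoTracker Red and Annexin V Alexa Fluor 680. They were imaged on a CQ1 microscope at 37°C and 5% CO2 after compound addition. Using CellPathfinder machine-learning gating, cells were split into Hoechst high-intensity objects or normal cells, normal cells into healthy, pyknosed or fragmented nuclei, and pyknosed cells into mitotic or apoptotic; tubulin, mitochondrial-mass and membrane-permeability phenotypes are per cents of healthy-nucleus cells.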

[1] = 12 h, 1 µM, compound concentration 1 uM, replicate 1
[2] = 12 h, 1 µM, compound concentration 1 uM, replicate 2
[3] = 12 h, 10 µM, compound concentration 10 uM, replicate 1
[4] = 12 h, 10 µM, compound concentration 10 uM, replicate 2
[5] = 24 h, 1 µM, compound concentration 1 uM, replicate 1
[6] = 24 h, 1 µM, compound concentration 1 uM, replicate 2
[7] = 24 h, 10 µM, compound concentration 10 uM, replicate 1
[8] = 24 h, 10 µM, compound concentration 10 uM, replicate 2
[9] = 48 h, 1 µM, compound concentration 1 uM, replicate 1
[10] = 48 h, 1 µM, compound concentration 1 uM, replicate 2
[11] = 48 h, 10 µM, compound concentration 10 uM, replicate 1
[12] = 48 h, 10 µM, compound concentration 10 uM, replicate 2

COC[C@@H](c1ccc(C(F)(F)F)cc1)N1CCN(C2(C)CCN(C(=O)c3c(C)ncnc3C)CC2)C[C@@H]1C.O=C(O)/C=C\C(=O)O [VICRIVIROC MALEATE]
Population Apoptotic (%) [1]: 36% | Population Fragmented Nuclei (%) [1]: 23% | Population Healthy Nuclei (%) [1]: 53% | Population Hoechst High Intensity Objects (%) [1]: 4% | Population Membrane Permeable-Phenotype (%) [1]: 2% | Population Mitochondria Different-Phenotype (%) [1]: 11% | Population Mitotic Cells (%) [1]: 63% | Population Normal (%) [1]: 95% | Population Pyknosed Nuclei (%) [1]: 22% | Population Tubulin-Different-Phenotype (%) [1]: 16% | Total Cell Count [1]: 138 | Population Healthy Nuclei (%) [2]: 51% | Population Membrane Permeable-Phenotype (%) [2]: 5% | Population Mitochondria Different-Phenotype (%) [2]: 13% | Population Pyknosed Nuclei (%) [2]: 25% | Population Tubulin-Different-Phenotype (%) [2]: 41% | Total Cell Count [2]: 190 | Population Apoptotic (%) [3]: 58% | Population Fragmented Nuclei (%) [3]: 26% | Population Healthy Nuclei (%) [3]: 59% | Population Hoechst High Intensity Objects (%) [3]: 17% | Population Membrane Permeable-Phenotype (%) [3]: 2% | Population Mitochondria Different-Phenotype (%) [3]: 4% | Population Mitotic Cells (%) [3]: 41% | Population Normal (%) [3]: 82% | Population Pyknosed Nuclei (%) [3]: 14% | Population Tubulin-Different-Phenotype (%) [3]: 45% | Total Cell Count [3]: 208 | Population Apoptotic (%) [4]: 33% | Population Fragmented Nuclei (%) [4]: 48% | Population Healthy Nuclei (%) [4]: 33% | Population Hoechst High Intensity Objects (%) [4]: 20% | Population Membrane Permeable-Phenotype (%) [4]: 12% | Population Mitotic Cells (%) [4]: 66% | Population Normal (%) [4]: 79% | Population Pyknosed Nuclei (%) [4]: 18% | Population Tubulin-Different-Phenotype (%) [4]: 67% | Total Cell Count [4]: 186 | Population Apoptotic (%) [5]: 66% | Population Fragmented Nuclei (%) [5]: 21% | Population Healthy Nuclei (%) [5]: 57% | Population Hoechst High Intensity Objects (%) [5]: 3% | Population Membrane Permeable-Phenotype (%) [5]: 1% | Population Mitochondria Different-Phenotype (%) [5]: 7% | Population Mitotic Cells (%) [5]: 33% | Population Normal (%) [5]: 96% | Population Pyknosed Nuclei (%) [5]: 20% | Population Tubulin-Different-Phenotype (%) [5]: 18% | Total Cell Count [5]: 138 | Population Apoptotic (%) [6]: 30% | Population Fragmented Nuclei (%) [6]: 28% | Population Healthy Nuclei (%) [6]: 50% | Population Membrane Permeable-Phenotype (%) [6]: 8% | Population Mitochondria Different-Phenotype (%) [6]: 20% | Population Mitotic Cells (%) [6]: 69% | Population Pyknosed Nuclei (%) [6]: 21% | Population Tubulin-Different-Phenotype (%) [6]: 41% | Total Cell Count [6]: 204 | Population Apoptotic (%) [7]: 73% | Population Fragmented Nuclei (%) [7]: 23% | Population Healthy Nuclei (%) [7]: 64% | Population Hoechst High Intensity Objects (%) [7]: 12% | Population Membrane Permeable-Phenotype (%) [7]: 0% | Population Mitochondria Different-Phenotype (%) [7]: 5% | Population Mitotic Cells (%) [7]: 26% | Population Normal (%) [7]: 87% | Population Pyknosed Nuclei (%) [7]: 11% | Population Tubulin-Different-Phenotype (%) [7]: 42% | Total Cell Count [7]: 196 | Population Apoptotic (%) [8]: 42% | Population Fragmented Nuclei (%) [8]: 46% | Population Healthy Nuclei (%) [8]: 39% | Population Hoechst High Intensity Objects (%) [8]: 21% | Population Membrane Permeable-Phenotype (%) [8]: 8% | Population Mitochondria Different-Phenotype (%) [8]: 12% | Population Mitotic Cells (%) [8]: 57% | Population Normal (%) [8]: 78% | Population Pyknosed Nuclei (%) [8]: 14% | Population Tubulin-Different-Phenotype (%) [8]: 60% | Total Cell Count [8]: 183 | Population Apoptotic (%) [9]: 59% | Population Fragmented Nuclei (%) [9]: 21% | Population Healthy Nuclei (%) [9]: 56% | Population Hoechst High Intensity Objects (%) [9]: 3% | Population Membrane Permeable-Phenotype (%) [9]: 0% | Population Mitochondria Different-Phenotype (%) [9]: 7% | Population Mitotic Cells (%) [9]: 40% | Population Normal (%) [9]: 96% | Population Pyknosed Nuclei (%) [9]: 21% | Population Tubulin-Different-Phenotype (%) [9]: 34% | Total Cell Count [9]: 127 | Population Apoptotic (%) [10]: 53% | Population Fragmented Nuclei (%) [10]: 33% | Population Healthy Nuclei (%) [10]: 50% | Population Hoechst High Intensity Objects (%) [10]: 5% | Population Membrane Permeable-Phenotype (%) [10]: 9% | Population Mitochondria Different-Phenotype (%) [10]: 19% | Population Mitotic Cells (%) [10]: 46% | Population Normal (%) [10]: 95% | Population Pyknosed Nuclei (%) [10]: 15% | Population Tubulin-Different-Phenotype (%) [10]: 58% | Total Cell Count [10]: 180 | Population Apoptotic (%) [11]: 73% | Population Fragmented Nuclei (%) [11]: 23% | Population Healthy Nuclei (%) [11]: 65% | Population Hoechst High Intensity Objects (%) [11]: 14% | Population Membrane Permeable-Phenotype (%) [11]: 0% | Population Mitochondria Different-Phenotype (%) [11]: 5% | Population Mitotic Cells (%) [11]: 26% | Population Normal (%) [11]: 85% | Population Pyknosed Nuclei (%) [11]: 10% | Population Tubulin-Different-Phenotype (%) [11]: 48% | Total Cell Count [11]: 206 | Population Apoptotic (%) [12]: 53% | Population Fragmented Nuclei (%) [12]: 54% | Population Healthy Nuclei (%) [12]: 35% | Population Hoechst High Intensity Objects (%) [12]: 20% | Population Membrane Permeable-Phenotype (%) [12]: 9% | Population Mitochondria Different-Phenotype (%) [12]: 10% | Population Mitotic Cells (%) [12]: 46% | Population Normal (%) [12]: 79% | Population Pyknosed Nuclei (%) [12]: 9% | Population Tubulin-Different-Phenotype (%) [12]: 61% | Total Cell Count [12]: 193
